The source made the active and inactive calls. The rule behind the calls is not given here.
Experiments:
[1] = target: Free fatty acid receptor 1 (Homo sapiens, UniProt O14842); assay: Agonist activity at human GPR40 expressed in human HEK293 cells assessed as increase in intracellular calcium flux after 10 mins by fluorescence assay relative to linoleic acid; format: functional, cell-based
Outline: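 Human GPR40 activity read by calcium mobilization to give EC50. Emax expressed relative to linoleic acid as 100%. Mean ± SD, n = 3.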

Rattus norvegicus [2] = assay: Antidiabetic activity in Sprague-Dawley rat assessed as reduction in blood glucose excursion at 10 to 20 mg/kg, po administered 60 mins prior to glucose challenge by OGTT; format: functional, organism-based
Outline: (§1)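 OGTT in SD rats: compound given orally 60 min before a 3.0 g/kg glucose challenge. Blood glucose followed over time, and AUC0-60min or AUC0-120min calculated versus vehicle group. Mean ± SD, n = 8.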

Rattus norvegicus [3] = assay: Antidiabetic activity in Sprague-Dawley rat assessed as reduction in blood glucose AUC (0 to 120 mins) at 10 to 20 mg/kg, po administered 60 mins prior to glucose challenge by OGTT; format: functional, organism-based; outline: as §1
[4] = Cmax in Sprague-Dawley rat at 3 mg/kg, po by LC-ESI-MS analysis; format: ADME, organism-based; design: dose 3 mg/kg, route oral; conditions: in vivo
Outline: (§2)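 SD rats dosed orally (3 or 10 mg/kg) or by intravenous injection (1 mg/kg). Plasma PK parameters derived per route: Cmax, AUC0-t, Tmax, t1/2 and F after oral dosing; CL, AUC0-t, MRT, t1/2 and Vdss after iv dosing. Mean ± SD from three independent experiments (n = 3).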

[5] = AUC (0 to t) in Sprague-Dawley rat at 3 mg/kg, po by LC-ESI-MS analysis; format: ADME, organism-based; conditions: in vivo; outline: as §2
[6] = Elimination half life in Sprague-Dawley rat at 3 mg/kg, po by LC-ESI-MS analysis; format: ADME, organism-based; conditions: in vivo, read-out: beta t1/2 (converted); outline: as §2
[7] = Oral bioavailability in Sprague-Dawley rat at 3 mg/kg by LC-ESI-MS analysis; format: ADME, organism-based; conditions: in vivo; outline: as §2
[8] = Cmax in Sprague-Dawley rat at 10 mg/kg, po by LC-ESI-MS analysis; format: ADME, organism-based; design: dose 10 mg/kg, route oral; conditions: in vivo; outline: as §2
[9] = AUC (0 to t) in Sprague-Dawley rat at 10 mg/kg, po by LC-ESI-MS analysis; format: ADME, organism-based; conditions: in vivo; outline: as §2
[10] = Tmax in Sprague-Dawley rat at 10 mg/kg, po by LC-ESI-MS analysis; format: ADME, organism-based; conditions: in vivo; outline: as §2
[11] = Elimination half life in Sprague-Dawley rat at 10 mg/kg, po by LC-ESI-MS analysis; format: ADME, organism-based; conditions: in vivo, read-out: beta t1/2 (converted); outline: as §2
[12] = Clearance in Sprague-Dawley rat at 1 mg/kg, iv by LC-ESI-MS analysis; format: ADME, organism-based; conditions: in vivo; outline: as §2
[13] = AUC (0 to t) in Sprague-Dawley rat at 1 mg/kg, iv by LC-ESI-MS analysis; format: ADME, organism-based; conditions: in vivo; outline: as §2
[14] = MRT in Sprague-Dawley rat at 1 mg/kg, iv by LC-ESI-MS analysis; format: ADME, organism-based; conditions: in vivo; outline: as §2
[15] = Elimination half life in Sprague-Dawley rat at 1 mg/kg, iv by LC-ESI-MS analysis; format: ADME, organism-based; conditions: in vivo, read-out: beta t1/2 (converted); outline: as §2
[16] = target: T1, Free fatty acid receptor 3 (Homo sapiens) (UniProt O14843); assay: Agonist activity at GPR41 (unknown origin) up to 100 uM; format: functional
T1 sequence (whole entry): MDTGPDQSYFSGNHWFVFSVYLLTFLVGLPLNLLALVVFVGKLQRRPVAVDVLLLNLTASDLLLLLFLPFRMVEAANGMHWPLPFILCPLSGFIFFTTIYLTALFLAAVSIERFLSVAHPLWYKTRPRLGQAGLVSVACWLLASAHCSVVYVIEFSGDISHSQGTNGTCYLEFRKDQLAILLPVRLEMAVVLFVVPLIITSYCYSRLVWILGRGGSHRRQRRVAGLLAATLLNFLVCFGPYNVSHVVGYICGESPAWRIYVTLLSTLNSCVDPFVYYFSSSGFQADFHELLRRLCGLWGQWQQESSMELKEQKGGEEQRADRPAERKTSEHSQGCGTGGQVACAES

[17] = target: T2, Free fatty acid receptor 4 (Homo sapiens) (UniProt Q5NUL3); assay: Agonist activity at GPR120 (unknown origin) up to 100 uM; format: functional
T2 sequence (whole entry): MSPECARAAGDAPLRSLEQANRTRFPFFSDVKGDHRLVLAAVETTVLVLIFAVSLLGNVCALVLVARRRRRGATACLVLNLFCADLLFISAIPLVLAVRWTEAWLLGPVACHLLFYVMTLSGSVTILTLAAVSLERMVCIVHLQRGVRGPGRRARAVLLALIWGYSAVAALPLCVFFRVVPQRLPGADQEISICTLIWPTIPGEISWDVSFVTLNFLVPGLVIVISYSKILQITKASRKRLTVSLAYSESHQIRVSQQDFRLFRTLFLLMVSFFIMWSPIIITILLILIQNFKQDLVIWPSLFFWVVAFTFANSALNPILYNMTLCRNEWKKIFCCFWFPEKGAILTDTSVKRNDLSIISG

[18] = target: T3, Glucose-dependent insulinotropic receptor (Homo sapiens, UniProt Q8TDV5); assay: Agonist activity at GPR119 (unknown origin); format: functional
T3 sequence (Q8TDV5 whole entry): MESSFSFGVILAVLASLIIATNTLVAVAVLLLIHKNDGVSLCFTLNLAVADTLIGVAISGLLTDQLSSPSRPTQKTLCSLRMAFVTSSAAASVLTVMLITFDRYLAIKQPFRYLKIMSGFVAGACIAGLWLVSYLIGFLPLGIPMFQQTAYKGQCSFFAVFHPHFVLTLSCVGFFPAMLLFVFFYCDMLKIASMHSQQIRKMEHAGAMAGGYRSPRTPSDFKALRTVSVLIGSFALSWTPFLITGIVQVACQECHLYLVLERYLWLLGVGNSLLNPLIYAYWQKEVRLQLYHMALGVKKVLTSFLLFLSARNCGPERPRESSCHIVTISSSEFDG

[19] = target: ATP-binding cassette sub-family C member 2 (Homo sapiens, UniProt Q92887); assay: Inhibition of human MRP2
ATP-binding cassette sub-family C member 2, sequence (Q92887 whole entry): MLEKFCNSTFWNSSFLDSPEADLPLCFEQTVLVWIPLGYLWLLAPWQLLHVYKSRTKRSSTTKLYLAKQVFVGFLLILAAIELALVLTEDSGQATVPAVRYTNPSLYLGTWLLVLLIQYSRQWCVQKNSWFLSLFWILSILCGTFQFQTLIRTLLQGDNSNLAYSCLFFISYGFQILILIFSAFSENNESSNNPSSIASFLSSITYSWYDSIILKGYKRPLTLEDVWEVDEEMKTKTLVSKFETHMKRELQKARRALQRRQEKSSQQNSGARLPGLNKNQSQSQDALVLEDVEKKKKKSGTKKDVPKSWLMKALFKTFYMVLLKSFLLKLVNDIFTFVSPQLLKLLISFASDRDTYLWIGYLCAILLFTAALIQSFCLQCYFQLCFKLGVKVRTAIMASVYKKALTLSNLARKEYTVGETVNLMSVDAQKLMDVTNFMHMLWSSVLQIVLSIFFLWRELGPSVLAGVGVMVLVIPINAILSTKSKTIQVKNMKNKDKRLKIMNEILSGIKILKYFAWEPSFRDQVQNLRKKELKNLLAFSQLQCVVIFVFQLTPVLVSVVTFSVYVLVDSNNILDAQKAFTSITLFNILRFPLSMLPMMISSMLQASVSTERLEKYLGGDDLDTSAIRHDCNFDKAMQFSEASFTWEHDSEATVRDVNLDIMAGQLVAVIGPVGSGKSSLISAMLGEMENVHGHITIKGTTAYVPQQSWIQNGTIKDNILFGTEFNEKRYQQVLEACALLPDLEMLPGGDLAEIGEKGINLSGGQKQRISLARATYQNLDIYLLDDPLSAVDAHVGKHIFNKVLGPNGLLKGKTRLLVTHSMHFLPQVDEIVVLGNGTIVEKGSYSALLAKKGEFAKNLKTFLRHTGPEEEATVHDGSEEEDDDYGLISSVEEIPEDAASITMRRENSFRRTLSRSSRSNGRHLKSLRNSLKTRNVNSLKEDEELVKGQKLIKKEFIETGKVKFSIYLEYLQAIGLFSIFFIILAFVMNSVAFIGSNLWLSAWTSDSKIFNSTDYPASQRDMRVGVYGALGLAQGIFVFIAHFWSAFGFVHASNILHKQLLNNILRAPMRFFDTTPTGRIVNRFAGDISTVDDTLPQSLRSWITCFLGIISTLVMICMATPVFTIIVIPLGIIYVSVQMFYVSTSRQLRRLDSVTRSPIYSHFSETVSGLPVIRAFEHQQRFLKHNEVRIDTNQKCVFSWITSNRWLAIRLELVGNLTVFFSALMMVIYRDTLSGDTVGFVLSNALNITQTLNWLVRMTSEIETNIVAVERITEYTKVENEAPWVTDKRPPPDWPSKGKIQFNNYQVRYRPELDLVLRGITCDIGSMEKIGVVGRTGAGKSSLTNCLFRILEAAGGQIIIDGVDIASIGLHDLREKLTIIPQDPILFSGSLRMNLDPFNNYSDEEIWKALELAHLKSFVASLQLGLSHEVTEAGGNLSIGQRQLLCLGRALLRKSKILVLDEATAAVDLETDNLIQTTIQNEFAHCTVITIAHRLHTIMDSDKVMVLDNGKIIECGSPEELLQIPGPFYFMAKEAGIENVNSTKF

Cytochrome P450 3A4 = Cytochrome P450 3A4 (Homo sapiens, UniProt P08684); assay: Inhibition of CYP3A4 (unknown origin); format: ADME
Cytochrome P450 3A4, sequence (P08684 whole entry): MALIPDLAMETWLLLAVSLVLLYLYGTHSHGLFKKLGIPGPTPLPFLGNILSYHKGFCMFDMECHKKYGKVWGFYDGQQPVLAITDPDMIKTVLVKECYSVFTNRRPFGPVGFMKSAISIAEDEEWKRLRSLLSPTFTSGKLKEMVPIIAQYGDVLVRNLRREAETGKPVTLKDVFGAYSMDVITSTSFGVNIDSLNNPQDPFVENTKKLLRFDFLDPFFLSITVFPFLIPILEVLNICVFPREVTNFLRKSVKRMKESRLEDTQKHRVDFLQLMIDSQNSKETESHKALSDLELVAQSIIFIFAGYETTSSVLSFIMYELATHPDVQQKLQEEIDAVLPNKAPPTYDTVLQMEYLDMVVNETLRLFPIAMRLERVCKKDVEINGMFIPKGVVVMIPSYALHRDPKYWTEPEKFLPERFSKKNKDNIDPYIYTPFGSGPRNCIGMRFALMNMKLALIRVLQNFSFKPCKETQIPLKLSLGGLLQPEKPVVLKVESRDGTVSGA

Cytochrome P450 2C19 = Cytochrome P450 2C19 (Homo sapiens, UniProt P33261); assay: Inhibition of CYP2C19 (unknown origin); format: ADME
Cytochrome P450 2C19, sequence (P33261 whole entry): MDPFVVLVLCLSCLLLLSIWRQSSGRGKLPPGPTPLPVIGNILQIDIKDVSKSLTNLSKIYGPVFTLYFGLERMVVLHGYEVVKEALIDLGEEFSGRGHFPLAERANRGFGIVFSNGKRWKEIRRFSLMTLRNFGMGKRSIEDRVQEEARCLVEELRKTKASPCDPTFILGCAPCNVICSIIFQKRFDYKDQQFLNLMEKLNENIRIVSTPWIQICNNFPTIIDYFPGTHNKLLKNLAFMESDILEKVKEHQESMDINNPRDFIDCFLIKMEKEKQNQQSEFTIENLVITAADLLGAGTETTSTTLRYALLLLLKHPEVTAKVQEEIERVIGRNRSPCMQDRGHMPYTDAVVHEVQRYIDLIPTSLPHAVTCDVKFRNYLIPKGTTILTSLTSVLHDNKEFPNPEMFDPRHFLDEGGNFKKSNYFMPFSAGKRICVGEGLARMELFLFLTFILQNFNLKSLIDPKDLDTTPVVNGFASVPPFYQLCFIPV

Cytochrome P450 2C9 = Cytochrome P450 2C9 (Homo sapiens, UniProt P11712); assay: Inhibition of CYP2C9 (unknown origin); format: ADME
Cytochrome P450 2C9, sequence (P11712 whole entry): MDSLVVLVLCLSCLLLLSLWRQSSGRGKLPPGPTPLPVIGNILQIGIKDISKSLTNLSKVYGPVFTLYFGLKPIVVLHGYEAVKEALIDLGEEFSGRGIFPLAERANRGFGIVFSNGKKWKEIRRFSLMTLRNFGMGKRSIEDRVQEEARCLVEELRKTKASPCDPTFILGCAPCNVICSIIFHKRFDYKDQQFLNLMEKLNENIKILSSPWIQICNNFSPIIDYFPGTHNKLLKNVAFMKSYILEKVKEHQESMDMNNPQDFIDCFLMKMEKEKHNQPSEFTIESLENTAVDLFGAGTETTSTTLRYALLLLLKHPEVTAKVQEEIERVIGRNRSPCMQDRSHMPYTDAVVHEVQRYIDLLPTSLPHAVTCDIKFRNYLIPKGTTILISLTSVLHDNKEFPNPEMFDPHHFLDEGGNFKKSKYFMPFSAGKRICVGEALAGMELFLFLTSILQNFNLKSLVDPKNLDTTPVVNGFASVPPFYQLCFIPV

Rattus norvegicus [20] = assay: Subacute toxicity in Sprague-Dawley rat assessed as effect on survival rate at 50 to 100 mg/kg, po administered once daily for 2 weeks; format: organism-based; conditions: in vivo, 336 h
Outline: (§3)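 SD rats dosed orally once daily for two weeks at 50 mg/kg and 100 mg/kg. Subacute toxicity was assessed over the dosing period from survival rate, behaviour, food intake and organ coefficients.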

Rattus norvegicus [21] = assay: Subacute toxicity in Sprague-Dawley rat assessed as effect on food intake at 50 to 100 mg/kg, po administered once daily for 2 weeks; format: organism-based; conditions: in vivo, 336 h; outline: as §3

Free fatty acid receptor 1, sequence (O14842 whole entry): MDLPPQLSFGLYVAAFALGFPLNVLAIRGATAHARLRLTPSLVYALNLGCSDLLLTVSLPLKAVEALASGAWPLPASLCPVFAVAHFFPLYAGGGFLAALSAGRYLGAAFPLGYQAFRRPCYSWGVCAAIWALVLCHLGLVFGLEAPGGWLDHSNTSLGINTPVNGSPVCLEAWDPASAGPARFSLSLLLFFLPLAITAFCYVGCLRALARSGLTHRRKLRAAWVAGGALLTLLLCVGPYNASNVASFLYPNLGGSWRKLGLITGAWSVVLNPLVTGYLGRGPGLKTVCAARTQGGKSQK

**Q.** Which results are given for `CC#C[C@@H](CC(=O)O)c1ccc(OC[C@H]2COc3ccc(Cl)cc3O2)cc1`?
**A.** Emax [1]: 86%; Activity (Rattus norvegicus [2]): Active; Activity (Rattus norvegicus [3]): Active; Cmax [4]: 9310 ng/mL; AUC(0-t) [5]: 140 µg·h/mL; half-life [6]: 16.1 h; bioavailability [7]: 65.5%; Cmax [8]: 47800 ng/mL; AUC(0-t) [9]: 656 µg·h/mL; Tmax [10]: 4 h; half-life [11]: 25.7 h; clearance [12]: 0.17 mL/min/kg; AUC(0-t) [13]: 71.4 µg·h/mL; MRT [14]: 17.9 h; half-life [15]: 13.2 h; Activity [16]: inactive; Activity [17]: inactive; EC50 [18]: > 100 µM; IC50 [19]: > 100 µM; IC50 (Cytochrome P450 3A4): > 100 µM; IC50 (Cytochrome P450 2C19): > 100 µM; IC50 (Cytochrome P450 2C9): 60.5 µM; Activity (Rattus norvegicus [20]): Non-Toxic; Activity (Rattus norvegicus [21]): Non-Toxic
